Data: ChEMBL document CHEMBL4346682 (Eur J Med Chem, 2019)
Calls of active or inactive are those of the source. The rule behind the calls is not given here.

Key:
HMEC-1 [1] = assay: Antiproliferative activity against human HMEC1 cells measured after 4 days by Coulter counter method; assay type: functional, cell-based; details: HMEC-1, 96 h
CCRF-CEM = assay: Antiproliferative activity against human CEM cells measured after 96 hrs by Coulter counter method; assay type: functional, cell-based
Summary of the method: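 CEM suspension cells seeded at 60,000 cells/well with a range of compound concentrations, grown 96 h, then counted. Medium is DMEM with 10% FBS, 0.01 M Hepes and 1 mM sodium pyruvate, 37 °C, 5% CO2.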

HeLa [2] = assay: Antiproliferative activity against human HeLa cells measured after 3 days by Coulter counter method; assay type: functional, cell-based; details: 72 h
L1210 = assay: Antiproliferative activity against mouse L1210 cells measured after 96 hrs by Coulter counter method; assay type: functional, cell-based; details: L1210, 96 h
Summary of the method: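 L1210 suspension cells seeded at 60,000 cells/well with a range of compound concentrations, grown 96 h, counted in a Coulter counter. IC50 is the concentration reducing proliferation by 50%, mean ± SD of three independent experiments.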

Tubulin (Homo sapiens) = Tubulin (Homo sapiens) (UniProt P68371+Q9H4B7+P0DPH7+P68366+Q13509+Q71U36+P04350+Q3ZCM7+P07437+P68363+Q9BQE3+Q6PEY2+Q13885+Q9BVA1+Q9BUF5); assay: Inhibition of human tubulin polymerization assessed as induction of tubulin polymerization destabilization at 30 uM by turbidimetric assay
Tubulin (Bos taurus) = Tubulin (Bos taurus) (UniProt Q6B856+Q862L2+Q862F3); assay: Binding affinity to calf brain tubulin assessed as binding constant incubated for 30 mins in presence of R-PT by fluorescence based method
Summary of the method: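 Competition assay with calf brain tubulin. A premixed 0.2 µM R-PT plus 0.2 µM tubulin sample was exposed to ligand at 0–70 µM in 10 mM sodium phosphate, 0.1 mM GTP, pH 7.0, incubated 30 min at 25 °C. Fluorescence read at 456 nm (excitation 374 nm). Kb fitted by competition analysis, mean of three experiments ± StdError.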

HMEC-1 [3] = assay: Vascular disrupting activity in human HMEC1 cells at 0.08 to 2 uM after 90 mins; assay type: functional, cell-based
Summary of the method: (§1)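 HMEC-1 seeded at 60,000 cells/well on matrigel (10 mg/mL, gelled 30 min at 37 °C) in DMEM with 10% FCS. After 3 h at 37 °C, once tube-like networks formed, compound was added at 2, 0.4 or 0.08 µM. After 90 min, images taken at 100× and meshes, branching points and tube length quantified.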

HeLa [4] = assay: Cell cycle arrest in human HeLa cells assessed as accumulation at G2/M phase at 2 uM measured after 24 hrs by DAPI staining based HCS analysis; assay type: functional
HeLa [5] = assay: Cell cycle arrest in human HeLa cells assessed as accumulation at G2/M phase at 0.016 uM measured after 24 hrs by DAPI staining based HCS analysis; assay type: functional
HeLa [6] = assay: Cell cycle arrest in human HeLa cells assessed as accumulation at G2/M phase at 0.08 uM measured after 24 hrs by DAPI staining based HCS analysis; assay type: functional
HMEC-1 [7] = assay: Vascular disrupting activity in human HMEC1 cells at 0.4 uM after 90 mins; assay type: functional, cell-based; summary of the method: as §1
HMEC-1 [8] = assay: Cell cycle arrest in human HMEC1 cells assessed as accumulation at G2/M phase at 0.08 uM measured after 24 hrs by propidium iodide based FACSCalibur flow cytometry; assay type: functional
Summary of the method: (§2)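 HMEC-1 seeded at 125,000 cells/well in DMEM with 10% FBS and exposed to compound after 24 h. After another 24 h, DNA was stained with propidium iodide and analysed by flow cytometry within 3 h. Debris and clumps were gated out, and sub-G1, G1, S and G2/M fractions estimated with region markers.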

HeLa [9] = assay: Cell cycle arrest in human HeLa cells assessed as accumulation at G2/M phase at 0.4 uM measured after 24 hrs by DAPI staining based HCS analysis; assay type: functional
HMEC-1 [10] = assay: Cell cycle arrest in human HMEC1 cells assessed as accumulation at G2/M phase at 0.4 uM measured after 24 hrs by propidium iodide based FACSCalibur flow cytometry; assay type: functional; summary of the method: as §2

SMILES	IC50 (HMEC-1 [1]) [nM]	IC50 (CCRF-CEM) [nM]	IC50 (HeLa [2]) [nM]	IC50 (L1210) [nM]	Activity (Tubulin (Homo sapiens))	Kb (Tubulin (Bos taurus)) [×10⁶ /M]	Activity (HMEC-1 [3])	Activity (HeLa [4])	Activity (HeLa [5])	Activity (HeLa [6])	Activity (HMEC-1 [7])	Activity (HMEC-1 [8])	Activity (HeLa [9])	Activity (HMEC-1 [10])
CC(=O)c1ccc(Oc2ccccc2NC(C)=C2C(=O)CC(c3ccccc3)CC2=O)cc1 (stereo unspecified)	180	220	130	190	–	–	–	–	–	–	–	–	–	–
CC(Nc1ccccc1Oc1cccc(F)c1)=C1C(=O)CC(c2ccccc2)CC1=O (stereo unspecified)	360	170	550	330	–	–	–	–	–	–	–	–	–	–
COc1ccc(Oc2ccccc2NC(C)=C2C(=O)CC(c3ccccc3)CC2=O)cc1 (stereo unspecified)	83	120	160	140	Active	5.23	–	–	–	–	–	–	–	–
CC(Nc1ccccc1Oc1ccc(C(C)O)cc1)=C1C(=O)CC(c2ccccc2)CC1=O (stereo unspecified)	140	120	75	58	Active	3.13	–	–	–	–	–	–	–	–
CC(Nc1ccccc1Oc1ccc(N)cc1)=C1C(=O)CC(c2ccccc2)CC1=O (stereo unspecified)	47	37	39	40	Active	11.8	Dose-dependent effect	Active	Active	Active	Active	Active	Active	–
CCOc1ccccc1NC(C)=C1C(=O)CC(c2ccccc2)CC1=O (stereo unspecified)	100	190	180	190	Active	13	–	–	–	–	–	–	–	–
CC(Nc1ccccc1Oc1cccc(N)c1)=C1C(=O)CC(c2ccccc2)CC1=O (stereo unspecified)	41	42	82	53	Active	5.56	–	–	–	–	–	–	–	–
CC(Nc1ccccc1Oc1ccccc1)=C1C(=O)CC(c2ccccc2)CC1=O (stereo unspecified)	160	170	79	86	Active	6.46	–	–	–	–	–	–	–	–
COc1cccc(Oc2ccccc2NC(C)=C2C(=O)CC(c3ccccc3)CC2=O)c1 (stereo unspecified)	59	41	93	58	Active	15.7	–	–	–	–	–	–	–	–
CC(Nc1ccccc1Oc1ccc(Cl)cc1)=C1C(=O)CC(c2ccccc2)CC1=O (stereo unspecified)	260	190	500	250	–	–	–	–	–	–	–	–	–	–
COc1ccc(/C=C\c2cc(OC)c(OC)c(OC)c2)cc1OP(=O)(O)O [FOSBRETABULIN DISODIUM]	–	–	–	13	–	–	–	–	–	–	–	–	–	–
COc1cc([C@@H]2c3cc4c(cc3[C@H](O)[C@H]3COC(=O)[C@H]23)OCO4)cc(OC)c1OC	–	–	–	–	Active	–	–	–	–	–	–	–	–	–
COc1ccc(Oc2ccccc2NC(C)=C2C(=O)CC(c3ccccc3)CC2=O)cc1OC (stereo unspecified)	140	160	54	65	Active	2.24	–	–	–	–	–	–	–	–
COc1cc2c(c(OC)c1OC)-c1ccc(OC)c(=O)cc1[C@@H](NC(C)=O)CC2	–	–	–	–	–	–	–	Active	Active	Active	–	–	Active	–
COc1cc(Oc2ccccc2NC(C)=C2C(=O)CC(c3ccccc3)CC2=O)ccc1N (stereo unspecified)	29	12	33	26	Active	18.1	Dose-dependent effect	Active	Active	Active	Active	–	Active	Active
